{"source": "ChEMBL document CHEMBL5661970", "about": "(Cancer Res, 2006)", "key": {"SK-HEP1": {"test_system": "SK-HEP1", "assay": "Antitumor activity against human SK-HEP1 cells xenografted in gamma-irradiation induced RH-rnu/rnu athymic rat assessed as tumor growth inhibition at 1.0 mg/kg, po administered once daily for 2 weeks and measured on day 14 relative to control", "type": "functional", "details": "SK-HEP1, light or radiation study, 336 h, read-out: TGI"}, "Calu-6 [1]": {"test_system": "Calu-6", "assay": "Antitumor activity against human Calu-6 cells xenografted in RH-rnu/rnu athymic rat assessed as capillary permeability in tumor measured on day 21 by DCE-MRI analysis", "type": "functional, cell-based"}, "OVCAR-3": {"test_system": "OVCAR-3", "assay": "Antitumor activity against human OVCAR-3 cells xenografted in gamma-irradiation induced RH-rnu/rnu athymic rat assessed as tumor growth inhibition at 1.0 mg/kg, po administered once daily for 2 weeks and measured on day 14 relative to control", "type": "functional", "details": "OVCAR-3, light or radiation study, 336 h, read-out: TGI", "outline": "(§1)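 Rats were γ-irradiated with 7 Gy whole body, and 24 h later received s.c. tumor cells. Fragments (20-30 mg) from ~1,500 mm3 tumors were then implanted s.c. into irradiated athymic rats. Oral dosing at 0.2 or 1 mg/kg or vehicle ran once daily for 2 weeks from day 0. Tumors were measured with calipers twice weekly (length×width²×0.5). TGI% was taken versus vehicle on day 14 (BxPC-3: day 13), with an unpaired t test on RTV.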"}, "A549 [2]": {"test_system": "A549", "assay": "Antitumor activity against human A549 cells xenografted in F344/N Jcl-rnu athymic rat assessed as increase in percentage of necrotic areas in tumor by H and E staining based assay"}, "Calu-6 [3]": {"test_system": "Calu-6", "assay": "Antitumor activity against human Calu-6 cells xenografted in RH-rnu/rnu athymic rat assessed as increased ratio of enlarged vessels with >100 uM diameter in tumor at 0.2 mg/kg, po administered for 14 days by H33342 dye based fluorescence microscopic analysis relative to control", "type": "functional", "details": "time 14 day", "outline": "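Calu-6 tumor-bearing athymic rats, three per group, received oral drug at 0.2 or 1 mg/kg or vehicle on days 0-13. They were killed 1 min after i.v. H33342 at 20 mg/kg on day 13. 10 µm cryosections were cut from five tumor levels at least 200 µm apart and examined under UV epifluorescence. The major axis of fluorescent halos around vessels was measured by image analysis, with a Mann-Whitney test.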"}, "Calu-6 [4]": {"test_system": "Calu-6", "assay": "Antitumor activity against human Calu-6 cells xenografted in gamma-irradiation induced RH-rnu/rnu athymic rat assessed as tumor growth inhibition at 0.2 mg/kg, po administered once daily for 2 weeks and measured on day 14 relative to control", "type": "functional", "details": "Calu-6, light or radiation study, 336 h, read-out: TGI", "outline": "as §1"}, "[5]": {"target": "T1, Mitogen-activated protein kinase 3 (Homo sapiens, UniProt P27361)", "T1 sequence (P27361 whole entry)": "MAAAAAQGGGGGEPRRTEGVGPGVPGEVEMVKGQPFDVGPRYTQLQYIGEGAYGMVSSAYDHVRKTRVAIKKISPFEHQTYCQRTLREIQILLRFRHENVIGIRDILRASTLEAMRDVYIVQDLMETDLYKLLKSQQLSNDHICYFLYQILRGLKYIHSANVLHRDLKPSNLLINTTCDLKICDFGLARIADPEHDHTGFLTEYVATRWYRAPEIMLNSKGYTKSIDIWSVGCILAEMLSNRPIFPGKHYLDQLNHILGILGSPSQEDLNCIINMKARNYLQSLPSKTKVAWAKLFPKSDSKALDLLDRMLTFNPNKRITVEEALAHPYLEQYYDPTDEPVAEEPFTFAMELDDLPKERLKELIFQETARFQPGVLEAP", "assay": "Inhibition of ERK1 phosphorylation in bFGF-stimulated serum-starved human HUVEC cells by immunoblotting analysis", "type": "cell-based"}, "[6]": {"target": "Mitogen-activated protein kinase 1 (Homo sapiens, UniProt P28482)", "sequence (P28482 whole entry)": "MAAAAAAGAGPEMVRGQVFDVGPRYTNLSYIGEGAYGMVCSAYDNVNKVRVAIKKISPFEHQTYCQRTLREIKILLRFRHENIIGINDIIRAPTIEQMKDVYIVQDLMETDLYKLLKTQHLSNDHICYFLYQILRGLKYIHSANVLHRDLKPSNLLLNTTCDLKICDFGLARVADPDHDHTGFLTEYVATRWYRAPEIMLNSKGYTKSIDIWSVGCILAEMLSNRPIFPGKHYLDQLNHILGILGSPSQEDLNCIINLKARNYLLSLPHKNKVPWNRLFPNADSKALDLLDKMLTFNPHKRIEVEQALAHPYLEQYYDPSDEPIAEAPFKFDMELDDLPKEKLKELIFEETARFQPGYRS", "assay": "Inhibition of ERK2 phosphorylation in VEGF-stimulated serum-starved human HUVEC cells by immunoblotting analysis", "type": "cell-based", "outline": "(§2)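 HUVECs serum-starved, treated with inhibitor (DMSO stock diluted in medium), then stimulated with VEGF. Lysates run on SDS-PAGE and immunoblotted with anti-phospho-p44/42 MAPK antibody. Four independent experiments.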"}, "[7]": {"assay": "Tmax in F344/N JcL-rnu athymic rat at 0.04 mg/kg, po measured upto 72 hrs by HPLC-MS/MS analysis", "type": "ADME, organism-based", "details": "in vivo", "outline": "(§3)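 Female F344/N JcL-rnu rats, four per group, single p.o. dose suspended in 0.5% methyl cellulose. Tail-vein blood sampled at set times to 72 h. Serum spiked with internal standard, deproteinated with acetonitrile, analysed by HPLC-MS/MS. Parameters derived by noncompartmental analysis.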"}, "Calu-6 [8]": {"test_system": "Calu-6", "assay": "Antitumor activity against human Calu-6 cells xenografted in RH-rnu/rnu athymic rat assessed as tumor growth inhibition at 0.2 mg/kg, po administered once daily for 6 to 21 days by DCE-MRI analysis", "type": "functional, organism-based", "details": "time 6-21 day", "outline": "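Calu-6 tumor-bearing athymic rats were randomized at 274-287 mm3 and dosed orally at 0.2 or 1.0 mg/kg or vehicle once daily on days 0-13. Tumor growth was followed by T2-weighted MRI at 1.5 T through day 21.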"}, "PC-3": {"test_system": "PC-3", "assay": "Antitumor activity against human PC-3 cells xenografted in gamma-irradiation induced RH-rnu/rnu athymic rat assessed as tumor growth inhibition at 1.0 mg/kg, po administered once daily for 2 weeks and measured on day 14 relative to control", "type": "functional", "details": "PC-3, light or radiation study, 336 h, read-out: TGI"}, "[9]": {"assay": "AUC (0-infinity) in F344/N JcL-rnu athymic rat at 5 mg/kg, po measured upto 72 hrs by HPLC-MS/MS analysis", "type": "ADME, organism-based", "details": "in vivo", "outline": "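Female athymic rats, four per group, given a single oral dose suspended in 0.5% methyl cellulose in water. Tail-vein blood was drawn at set times up to 72 h. Serum was spiked with internal standard, deproteinated with acetonitrile and analysed by HPLC-MS/MS. AUCinf came from noncompartmental analysis.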"}, "[10]": {"target": "Receptor tyrosine-protein kinase erbB-4 (Homo sapiens, UniProt Q15303)", "sequence (Q15303 whole entry)": "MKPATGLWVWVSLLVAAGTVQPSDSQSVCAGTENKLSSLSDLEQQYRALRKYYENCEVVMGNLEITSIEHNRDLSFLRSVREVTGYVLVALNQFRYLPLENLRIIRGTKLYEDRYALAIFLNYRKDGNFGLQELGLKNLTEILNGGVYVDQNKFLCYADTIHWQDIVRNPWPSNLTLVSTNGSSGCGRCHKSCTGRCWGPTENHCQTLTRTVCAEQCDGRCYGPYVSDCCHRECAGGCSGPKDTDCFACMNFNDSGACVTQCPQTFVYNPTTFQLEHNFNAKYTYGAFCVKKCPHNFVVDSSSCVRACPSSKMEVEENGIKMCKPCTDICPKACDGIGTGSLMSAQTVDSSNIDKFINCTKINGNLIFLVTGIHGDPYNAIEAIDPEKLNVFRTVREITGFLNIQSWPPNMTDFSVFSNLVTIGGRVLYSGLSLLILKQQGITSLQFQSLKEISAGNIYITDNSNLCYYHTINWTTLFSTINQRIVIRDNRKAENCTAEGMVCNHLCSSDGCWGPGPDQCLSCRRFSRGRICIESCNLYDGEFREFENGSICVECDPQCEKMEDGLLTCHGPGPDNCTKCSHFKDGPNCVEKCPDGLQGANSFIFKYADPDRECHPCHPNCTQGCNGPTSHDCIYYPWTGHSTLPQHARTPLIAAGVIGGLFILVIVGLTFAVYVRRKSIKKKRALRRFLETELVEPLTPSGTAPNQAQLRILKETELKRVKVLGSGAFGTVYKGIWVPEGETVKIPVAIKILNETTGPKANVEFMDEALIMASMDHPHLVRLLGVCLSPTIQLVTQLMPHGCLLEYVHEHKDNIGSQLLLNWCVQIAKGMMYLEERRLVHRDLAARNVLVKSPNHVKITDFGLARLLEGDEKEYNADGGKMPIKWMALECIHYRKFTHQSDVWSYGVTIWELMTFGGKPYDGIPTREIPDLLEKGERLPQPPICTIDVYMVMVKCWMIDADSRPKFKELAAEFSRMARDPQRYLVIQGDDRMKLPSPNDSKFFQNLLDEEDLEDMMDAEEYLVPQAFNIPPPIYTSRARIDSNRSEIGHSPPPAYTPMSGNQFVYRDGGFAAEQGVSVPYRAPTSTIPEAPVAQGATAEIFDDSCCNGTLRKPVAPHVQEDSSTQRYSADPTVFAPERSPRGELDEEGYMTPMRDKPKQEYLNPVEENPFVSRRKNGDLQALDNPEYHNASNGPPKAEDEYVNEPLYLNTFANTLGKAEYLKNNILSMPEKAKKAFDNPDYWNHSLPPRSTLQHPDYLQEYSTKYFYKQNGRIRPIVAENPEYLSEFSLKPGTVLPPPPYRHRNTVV", "assay": "Inhibition of ErbB4 (unknown origin) in presence of ATP"}, "A549 [11]": {"test_system": "A549", "assay": "Antitumor activity against human A549 cells xenografted in F344/N Jcl-rnu athymic rat assessed as reduction in number of CD31-positive cells in viable regions of tumor at 1.0 mg/kg, po administered once daily for 7 days by immunofluorescence staining analysis relative to control", "details": "time 7 day"}, "[12]": {"target": "Tyrosine-protein kinase JAK2 (Homo sapiens, UniProt O60674)", "sequence (O60674 whole entry)": "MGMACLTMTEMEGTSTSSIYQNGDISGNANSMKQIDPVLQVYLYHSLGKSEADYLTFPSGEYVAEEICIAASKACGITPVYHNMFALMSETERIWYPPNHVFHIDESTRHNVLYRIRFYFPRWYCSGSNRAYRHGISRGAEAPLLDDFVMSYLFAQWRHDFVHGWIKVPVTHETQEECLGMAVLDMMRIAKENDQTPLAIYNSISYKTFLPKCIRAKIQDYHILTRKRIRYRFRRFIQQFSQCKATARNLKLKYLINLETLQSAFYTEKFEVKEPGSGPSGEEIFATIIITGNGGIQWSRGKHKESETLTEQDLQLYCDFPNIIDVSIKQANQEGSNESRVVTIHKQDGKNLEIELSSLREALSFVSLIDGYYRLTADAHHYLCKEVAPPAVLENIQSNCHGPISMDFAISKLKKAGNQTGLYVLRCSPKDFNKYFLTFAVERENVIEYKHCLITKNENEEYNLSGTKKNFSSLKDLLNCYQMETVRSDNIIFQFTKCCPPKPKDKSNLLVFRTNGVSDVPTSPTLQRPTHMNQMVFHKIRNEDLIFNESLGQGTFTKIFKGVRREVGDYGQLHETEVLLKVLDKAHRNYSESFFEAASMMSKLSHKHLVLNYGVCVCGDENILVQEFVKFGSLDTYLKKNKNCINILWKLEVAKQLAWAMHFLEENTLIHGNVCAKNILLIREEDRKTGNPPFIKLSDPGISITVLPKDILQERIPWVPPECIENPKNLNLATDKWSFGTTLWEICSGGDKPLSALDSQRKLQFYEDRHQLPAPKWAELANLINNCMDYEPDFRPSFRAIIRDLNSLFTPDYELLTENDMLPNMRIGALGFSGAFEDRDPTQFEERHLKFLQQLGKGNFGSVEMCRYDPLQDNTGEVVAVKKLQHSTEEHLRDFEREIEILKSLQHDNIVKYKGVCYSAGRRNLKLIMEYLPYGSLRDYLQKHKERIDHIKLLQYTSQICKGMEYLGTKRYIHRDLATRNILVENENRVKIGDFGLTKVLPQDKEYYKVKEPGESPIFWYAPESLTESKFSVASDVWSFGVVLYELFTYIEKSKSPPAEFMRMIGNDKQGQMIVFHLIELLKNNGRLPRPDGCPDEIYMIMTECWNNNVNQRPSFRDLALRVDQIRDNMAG", "assay": "Inhibition of Jak2 (unknown origin) in presence of ATP"}, "[13]": {"assay": "Inhibition of IGF-1R phosphorylation in serum starved human HT-29 cells incubated for 1 hr by immunoblotting analysis", "type": "cell-based", "outline": "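Cells starved overnight in basic medium with 0.5% FBS, incubated 1 h with compound or 0.1% DMSO, then stimulated 5 min at 37°C with human recombinant cognate ligand. Receptor immunoprecipitated from lysate and immunoblotted for phosphotyrosine; IC50 by nonlinear regression of percent inhibition, n = 4.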"}, "DU-145": {"test_system": "DU-145", "assay": "Antitumor activity against human DU-145 cells xenografted in gamma-irradiation induced RH-rnu/rnu athymic rat assessed as tumor growth inhibition at 0.2 mg/kg, po administered once daily for 2 weeks and measured on day 14 relative to control", "type": "functional", "details": "DU-145, light or radiation study, 336 h, read-out: TGI", "outline": "as §1"}, "LoVo": {"test_system": "LoVo", "assay": "Antitumor activity against human LoVo cells xenografted in gamma-irradiation induced RH-rnu/rnu athymic rat assessed as tumor growth inhibition at 0.2 mg/kg, po administered once daily for 2 weeks and measured on day 14 relative to control", "type": "functional", "details": "light or radiation study, 336 h, read-out: TGI", "outline": "as §1"}, "[14]": {"target": "T1, Mitogen-activated protein kinase 3", "assay": "Inhibition of ERK1 phosphorylation in VEGF-stimulated serum-starved human HUVEC cells by immunoblotting analysis", "type": "cell-based", "outline": "as §2"}, "Calu-6 [15]": {"test_system": "Calu-6", "assay": "Antitumor activity against human Calu-6 cells xenografted in gamma-irradiation induced RH-rnu/rnu athymic rat assessed as tumor growth inhibition at 1.0 mg/kg, po administered once daily for 2 weeks and measured on day 14 relative to control", "type": "functional", "details": "Calu-6, light or radiation study, 336 h, read-out: TGI", "outline": "as §1"}, "Calu-6 [16]": {"test_system": "Calu-6", "assay": "Antitumor activity against human Calu-6 cells xenografted in RH-rnu/rnu athymic rat assessed as decrease in capillary permeability in tumor at 1.0 mg/kg, po measured on day 13 by DCE-MRI analysis relative to control", "type": "functional", "design": "scale not given: the % may be the effect or the level left"}, "[17]": {"assay": "Tmax in F344/N JcL-rnu athymic rat at 1 mg/kg, po measured upto 72 hrs by HPLC-MS/MS analysis", "type": "ADME, organism-based", "details": "in vivo", "outline": "as §3"}}, "note": "Activity calls are given as the source filed them. The calls are words filed in the database; no cut-off is given here.", "data": [{"smiles": "COc1cc2nccc(Oc3ccc(NC(=O)Nc4cc(C)on4)c(Cl)c3)c2cc1OC", "note": "[TIVOZANIB]", "values": [{"measurement": "inhibition in vivo at 1 mg/kg", "setting": "SK-HEP1", "value": 89.9, "unit": "%"}, {"measurement": "Activity", "setting": "Calu-6 [1]", "value": "inactive"}, {"measurement": "inhibition in vivo at 1 mg/kg", "setting": "OVCAR-3", "value": 98.5, "unit": "%"}, {"measurement": "Activity", "setting": "A549 [2]", "value": "Active"}, {"measurement": "Activity", "setting": "Calu-6 [3]", "value": 24.3, "unit": "%"}, {"measurement": "inhibition in vivo at 0.2 mg/kg", "setting": "Calu-6 [4]", "value": 44.1, "unit": "%"}, {"measurement": "inhibition", "setting": "[5]", "value": "inactive"}, {"measurement": "IC50", "setting": "[6]", "value": 0.18, "unit": "nM"}, {"measurement": "Tmax", "setting": "[7]", "value": 3.63, "unit": "h"}, {"measurement": "Activity", "setting": "Calu-6 [8]", "value": "Active"}, {"measurement": "inhibition in vivo at 1 mg/kg", "setting": "PC-3", "value": 95.9, "unit": "%"}, {"measurement": "AUC(0-inf)", "setting": "[9]", "value": 44500, "unit": "ng·h/mL"}, {"measurement": "IC50", "setting": "[10]", "value": "> 1000", "unit": "nM"}, {"measurement": "Activity", "setting": "A549 [11]", "value": 78.2, "unit": "%"}, {"measurement": "IC50", "setting": "[12]", "value": "> 1000", "unit": "nM"}, {"measurement": "IC50", "setting": "[13]", "value": "Not Determined(Insoluble)"}, {"measurement": "inhibition in vivo at 0.2 mg/kg", "setting": "DU-145", "value": 90.6, "unit": "%"}, {"measurement": "inhibition in vivo at 0.2 mg/kg", "setting": "LoVo", "value": 60.3, "unit": "%"}, {"measurement": "IC50", "setting": "[14]", "value": 0.13, "unit": "nM"}, {"measurement": "inhibition in vivo at 1 mg/kg", "setting": "Calu-6 [15]", "value": 99.2, "unit": "%"}, {"measurement": "Activity", "setting": "Calu-6 [16]", "value": 61, "unit": "%"}, {"measurement": "Tmax", "setting": "[17]", "value": 4.25, "unit": "h"}]}]}
